Data reported in PMC11837772 (RSC Advances, 2025).
“Also recorded” adds a separate entry of the source. Like-named read-outs stand apart in the source and are kept apart here.

What was measured:
papain = target: T1, papain (Carica papaya, UniProt P00784); assay: In vitro cysteine protease inhibition assay; type: biochemical
T1 sequence (P00784 134-345): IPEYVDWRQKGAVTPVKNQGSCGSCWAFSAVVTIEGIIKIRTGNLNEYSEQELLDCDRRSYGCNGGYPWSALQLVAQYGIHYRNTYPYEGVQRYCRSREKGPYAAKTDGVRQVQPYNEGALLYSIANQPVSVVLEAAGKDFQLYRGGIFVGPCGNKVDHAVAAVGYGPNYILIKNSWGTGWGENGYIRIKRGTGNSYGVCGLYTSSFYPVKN
In short: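 Papain was run in activation buffer of sodium acetate (pH 5.5), 8 mM DTT and 4 mM EDTA, with papain […], 10 μM Bz-Arg-AMC and inhibitor at 0–32 μM (dissolved in DMSO). AMC release was followed by fluorescence (excitation 345 nm, emission 440 nm) for 120 min. IC50 came from the straight-line fit of % residual activity versus log[inhibitor].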

[1] = system: L. donovani promastigotes; assay: Cellular morphological alteration of promastigotes; type: cell-based, Leishmania donovani; details: 48 hours, contrast microscope 40× objective
In short: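 Exponential-phase promastigotes (grown at 26 °C in M199 with 10% heat-inactivated FBS) at 2 × 10^6 cells per mL were incubated without or with test compound or reference drug at 1 μM for 48 h. Cell shape was examined by contrast/light microscopy (40× objective) at 0 and 48 h and scored for programmed-cell-death-type morphology.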

[2] = system: intracellular L. donovani amastigotes; assay: Intracellular amastigotes assay in infected macrophages; type: cell-based, Leishmania donovani; details: for Percentage Reductions (%) in intracellular amastigotes: 72 h; for SI (selectivity index): CC50 (THP-1) / IC50 (intracellular amastigotes)
In short: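 Macrophages (5 × 10^4 per chamber) adhered 2 h at 37 °C in 5% CO2, were washed with serum-free RPMI, then infected overnight with metacyclic L. donovani at 10:1 in complete RPMI 1640. Free promastigotes were washed off after 24 h, and test compound was added in duplicate for 72 h at 37 °C in 5% CO2. Giemsa-stained amastigotes per 100 macrophages were counted and expressed as a percentage of the untreated control mean.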

[3] = system: L. donovani promastigotes; assay: IC50 from dose-dependent anti-promastigote activity; type: cell-based, Leishmania donovani; details: 72 h, read-out: IC50 against L. donovani promastigotes
In short: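 Log-phase promastigotes (26 °C, M199 with 10% heat-inactivated FBS) were exposed to graded concentrations of test compound, and viability was read by MTT. Percentage viability was calculated as treated/untreated mean × 100. IC50 was extrapolated from the % viability versus concentration plot, from triplicate experiments as mean ± SEM.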

[4] = system: THP-1 human monocytic cells; assay: Cytotoxicity assay; type: cell-based; details: for Log CC50 / CC50: THP-1 human monocytic cells, 72 h, MTT; for CC50: unit printed in Table 5 only
In short: (§1)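 THP-1 cells in RPMI with 10% FBS were seeded at 1 × 10^6 cells per mL and held 24 h at 37 °C in humidified CO2. Medium was then replaced with test compound or standard at 100, 50, 25, 12.5 and 6.25 μM for 72 h. Viability was read by MTT (0.5 mg mL−1, 4 h, 37 °C), with formazan dissolved in DMSO and absorbance at 570 nm.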

Cytotoxicity assay = type: cell-based, human; details: human, THP-1 human monocytic cells, pH 7.4, Log CC50, THP-1 human monocytic cells, 72 h, MTT
In short: as §1

[5] = system: L. donovani promastigotes; assay: Primary screening against L. donovani promastigotes; type: cell-based; details: Leishmania donovani, 48 h, read-out: % inhibition (48 h)
In short: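 Promastigotes at 2 × 10^6 cells per mL in RPMI at 26 °C were given test compound at 100 μM, with DMSO (0.2%) as solvent, an amphotericin B reference and a medium-only control. Viability was read by MTT and expressed as % inhibition.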

SARS-CoV-2 3CL protease = details: read-out: IC50 against SARS-CoV-2 3CL protease; cited from earlier work
L. donovani = details: read-out: IC50 against L. donovani; ref Ahmed H. E. Hassan and his team; cited from earlier work
[6] = preliminary cytotoxicity assessments; ref Ahmed H. E. Hassan and his team; cited from earlier work
[7] = serial dilutions starting at 25 μM, MTT

## CC/C(=C\c1ccc(OCC(=O)NC(Cc2ccccc2)C(=O)N2CCOCC2)cc1)[N+](=O)[O-] (stereo not drawn) [14a, (E)-N-(1-Morpholino-1-oxo-3-phenylpropan-2-yl)-2-(4-(2-nitrobut-1-en-1-yl)phenoxy)acetamide]
papain
  IC50: 9.63 ± 0.28 µM
[1]
  morphological changes of treated promastigotes: notable morphological alterations
[2]; 3.125 μM
  Percentage Reductions (%) in intracellular amastigotes: 37.2%
[2]; 6.25 μM
  Percentage Reductions (%) in intracellular amastigotes: 44.1%
[2]; 12.5 μM
  Percentage Reductions (%) in intracellular amastigotes: 57.5%
[2]
  SI (selectivity index): 3.55
[3]; Leishmania donovani
  IC50: 11.9 µM
[4]; even at a concentration of 28 μM
  cytotoxicity to mammalian macrophages: negligible cytotoxicity; also recorded: insignificant cytotoxicity
Cytotoxicity assay
  CC50 at 72 h: 28.7 µM
[5]
  inhibition at 100 µM: 84.8%

## CC/C(=C\c1ccc(OCC(=O)N[C@@H](Cc2ccccc2)C(=O)NCC(=O)OC)cc1)[N+](=O)[O-] [14i, Methyl (E)-(2-(4-(2-nitrobut-1-en-1-yl)phenoxy)acetyl)phenylalanylglycinate]
[3]; Leishmania donovani
  IC50: 5.3 µM
Cytotoxicity assay
  CC50 at 72 h: 5.15 µM
[5]
  inhibition at 100 µM: 84.5%

## CC/C(=C\c1ccc(OCC(=O)N[C@@H](Cc2c[nH]c3ccccc23)C(=O)N[C@@H](C)C(=O)OC)cc1)[N+](=O)[O-] [14j, Methyl (E)-(2-(4-(2-nitrobut-1-en-1-yl)phenoxy)acetyl)tryptophylalaninate]
[5]
  inhibition at 100 µM: 65.5%

## CC/C(=C\c1ccc(OCC(=O)N[C@@H](Cc2ccccc2)C(=O)N[C@@H](C)C(=O)OC)cc1)[N+](=O)[O-] [14k, Methyl (E)-(2-(4-(2-nitrobut-1-en-1-yl)phenoxy)acetyl)phenylalanylalaninate]
[5]
  inhibition at 100 µM: 54.8%

## C[C@@H]1[C@H](O)[C@@H](C)/C=C/C=C/C=C/C=C/C=C/C=C/C=C/[C@H](O[C@@H]2O[C@H](C)[C@@H](O)[C@H](N)[C@@H]2O)C[C@@H]2O[C@](O)(C[C@@H](O)C[C@@H](O)[C@H](O)CC[C@@H](O)C[C@@H](O)CC(=O)O[C@H]1C)C[C@H](O)[C@H]2C(=O)O [AmphoB, Amphotericin B, reference compound]
[2]; 3.125 μM
  Percentage Reductions (%) in intracellular amastigotes: 52.3%
[2]; 6.25 μM
  Percentage Reductions (%) in intracellular amastigotes: 63.2%
[2]; 12.5 μM
  Percentage Reductions (%) in intracellular amastigotes: 85.5%
[2]
  SI (selectivity index): 3.48
[3]; Leishmania donovani
  IC50: 3.07 µM
[5]
  inhibition at 100 µM: 78.5%

## O=[N+]([O-])C=Cc1ccc([N+](=O)[O-])cc1 [compound 2, 4-nitro-β-nitrostyrene]
SARS-CoV-2 3CL protease
  IC50: 0.73 µM

## CCCCCCCC/C=C\CCCCCCCCCCCCOP(=O)([O-])OCC[N+](C)(C)C [erufosine]
L. donovani
  IC50: 9.8 µM
[6]
  CC50: 19.4 µM

## (E)-1-(2-(Morpholine-4-carbonyl)pyrrolidin-1-yl)-2-(4-(2-nitrobut-1-en-1-yl)phenoxy) ethan-1-one [14b]
[3]; [7]
  IC50: 16.8 µM
[4]
  Log CC50: 0.7734
  CC50: 5.93 µM

## (E)-2-(4-(2-Nitrobut-1-en-1-yl)phenoxy)-1-(2-(thiomorpholine-4-carbonyl)pyrrolidin-1-yl)ethan-1-one [14d]
[3]; [7]
  IC50: 7.56 µM
[4]
  Log CC50: 0.5025
  CC50: 3.18 µM

## (E)-2-(4-(2-Nitrobut-1-en-1-yl)phenoxy)-N-(1-oxo-3-phenyl-1-thiomorpholinopropan-2-yl)acetamide [14c]
[3]; [7]
  IC50: 7.24 µM
[4]
  Log CC50: 0.5684
  CC50: 3.7 µM

## Methyl (E)-(2-(1H-indol-3-yl)-2-(2-(4-(2-nitrobut-1-en-1-yl)phenoxy)acetamido)acetyl)valinate [14h]
[3]; [7]
  IC50: 10 µM
[4]
  Log CC50: 1.109
  CC50: 12.9 µM
